Consider 13 compounds from ChEMBL document CHEMBL4480454, “Parvifoline Derivatives as Tubulin Polymerization Inhibitors” (J Nat Prod, 2019).

Structures are written as SMILES. Activity calls are given as the source filed them. No cut-off for these calls is given here.

For assay [1], the species on record is Sus scrofa. Put plainly: Inhibition of porcine brain tubulin alpha/beta polymerization at 10 uM measured every minute for 90 mins relative to colchicine.
For assay [2], the species on record is Sus scrofa. Briefly: Inhibition of porcine brain tubulin alpha/beta polymerization at 50 uM measured every minute for 60 mins relative to colchicine. The method, boiled down:
(§1)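 Turbidity assay with porcine brain α,β-tubulin (97%), final 2 mg/mL, in pH 6.9 buffer of 80.0 mM PIPES sesquisodium, 2.0 mM MgCl2, 0.5 mM EGTA and 1.0 mM GTP. Tubulin added at 0 °C to compound in DMSO, then A450 read every minute for 60 min at 37 °C. Time-zero reading subtracted. […] Triplicate; ANOVA with Tukey test.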

For assay [3], the species on record is Sus scrofa. Put plainly: Inhibition of porcine brain tubulin alpha/beta polymerization at 50 uM measured every minute for 90 mins relative to colchicine.
Assay [4] is filed under the species Sus scrofa. Put plainly: Inhibition of porcine brain tubulin alpha/beta polymerization at 10 uM measured every minute for 60 mins relative to colchicine. The method, boiled down: as §1
For a further assay, the system named is HCT-116. Briefly: Cytotoxicity against human HCT116 cells assessed as reduction in cell viability after 72 hrs by SRB assay. The class given is functional, cell-based. As to conditions: HCT-116, 72 h.
The test system of another assay is HeLa. Put plainly: Cytotoxicity against human HeLa cells assessed as reduction in cell viability after 72 hrs by SRB assay. In kind it is functional, cell-based.
The species entered for assay [5] is Sus scrofa. Put plainly: Competitive inhibition of colchicine binding to porcine brain tubulin alpha/beta polymerization at 10 to 50 uM preincubated for 30 mins followed by 50 uM colchicine addition and measured after 60 mins by fluorescence assay. The method, boiled down:
(§2)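 Porcine brain α,β-tubulin (97%) in general buffer pH 6.9 (80.0 mM PIPES sesquisodium, 2.0 mM MgCl2, 0.5 mM EGTA), no GTP, final 1 mg/mL, added at 0 °C to compound in DMSO (final 10, 20, 50 μM). […] DMSO control included.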

For assay [6], the species on record is Sus scrofa. Briefly: Induction of porcine brain tubulin alpha/beta polymerization at 10 uM measured every minute for 30 mins.
For assay [7], the species on record is Sus scrofa. Put plainly: Competitive inhibition of colchicine binding to porcine brain tubulin alpha/beta polymerization at 10 to 50 uM preincubated for 30 mins followed by 5 uM colchicine addition and measured after 60 mins by fluorescence assay. An outline of the steps:
as §2

For `Cc1cc2c(cc1O)[C@@]1(C)CCC[C@H](C)[C@@H]2O1`, the inhibition is 21.9% in the assay listed under Sus scrofa [1], 76.1% in the assay listed under Sus scrofa [2], 62.5% in the assay filed under Sus scrofa [3] and 38.7% in the assay listed under Sus scrofa [4].

Turning to `COc1cc2c(c(OC)c1OC)-c1ccc(OC)c(=O)cc1[C@@H](NC(C)=O)CC2` [COLCHICINE], the values for the IC50 in the assay on HCT-116 and in the assay on HeLa were 0.04 µM and 0.011 µM, respectively.

As for `C/C1=C/CC[C@@H](C)c2cc(O)c(C)cc2C1`, the inhibition in the assay filed under Sus scrofa [1] turned out to be 51%; in the assay filed under Sus scrofa [2], 54.6%; in the assay listed under Sus scrofa [3] it was 66.7%; in the assay filed under Sus scrofa [4], 24.4%. In addition, the inhibition result in the assay listed under Sus scrofa [5] is “Active”. Also, in the assay listed under Sus scrofa [6], the outcome was Active. Also, the inhibition entry in the assay listed under Sus scrofa [7] was “inactive”.

Regarding `C/C1=C/c2cc(C)c(O)cc2[C@H](C)CCC1`, the inhibition was 58.1% in the assay filed under Sus scrofa [1] and 56.2% in the assay listed under Sus scrofa [3].

With `Cc1cc2c(cc1O)[C@@]1(C)CC[C@H](O1)[C@H](C)C2`, the inhibition in the assay filed under Sus scrofa [1] was found to be 43.7%; in the assay listed under Sus scrofa [2], 66.3%; in the assay listed under Sus scrofa [3] it was 67%; in the assay filed under Sus scrofa [4] it was 40.2%.

Consider `Cc1cc2c(cc1O)[C@H](C)CCC[C@]1(C)O[C@H]21`, for which the inhibition amounted to 8.3% in the assay filed under Sus scrofa [1], 19.3% in the assay filed under Sus scrofa [2], 36.9% in the assay filed under Sus scrofa [3] and 30.3% in the assay listed under Sus scrofa [4].

Consider `Cc1cc2c(cc1OC(=O)c1ccccc1)[C@@]1(C)CCC[C@H](C)[C@@H]2O1`, for which the inhibition is 2.1% in the assay filed under Sus scrofa [1], -3.4% in the assay listed under Sus scrofa [2], -5.7% in the assay listed under Sus scrofa [3] and 9.2% in the assay listed under Sus scrofa [4].

Take `C/C1=C/c2cc(C)c(OC(=O)c3ccccc3)cc2[C@H](C)CCC1`: the inhibition came out at 35.4% in the assay filed under Sus scrofa [1], 86.6% in the assay filed under Sus scrofa [2], 106% in the assay filed under Sus scrofa [3] and 38.7% in the assay listed under Sus scrofa [4].

For the compound `C/C1=C/CC[C@@H](C)c2cc(OC(=O)c3ccccc3)c(C)cc2C1`, the inhibition is 56.3% in the assay listed under Sus scrofa [1], 46.2% in the assay filed under Sus scrofa [2], 58.9% in the assay listed under Sus scrofa [3] and 11.8% in the assay listed under Sus scrofa [4].

On to `Cc1cc2c(cc1O)[C@H](C)CC[C@@H]1O[C@]1(C)C2`, for which the inhibition in the assay listed under Sus scrofa [1] turned out to be 46.9%; in the assay listed under Sus scrofa [2], 33.6%; in the assay listed under Sus scrofa [3] it was 44.7%; in the assay filed under Sus scrofa [4], 48.7%. For the same compound, the inhibition result in the assay filed under Sus scrofa [5] was “Active”. Also, the inhibition result in the assay filed under Sus scrofa [7] was “inactive”.

Take `Cc1cc2c(cc1OC(=O)c1ccccc1)[C@@]1(C)CC[C@H](O1)[C@H](C)C2`: the results for the inhibition in the assay listed under Sus scrofa [2], in the assay listed under Sus scrofa [3] and in the assay listed under Sus scrofa [4] were 76.9%, 46.9% and 26.1%, respectively.

As for `Cc1cc2c(cc1OC(=O)c1ccccc1)[C@H](C)CC[C@@H]1O[C@]1(C)C2`, the inhibition in the assay filed under Sus scrofa [1] was found to be 47.9%; in the assay filed under Sus scrofa [2], 10.9%; in the assay listed under Sus scrofa [3], 42.2%; in the assay filed under Sus scrofa [4], 30.3%.

For the compound `Cc1cc2c(cc1OC(=O)c1ccccc1)[C@H](C)CCC[C@]1(C)O[C@H]21`, the inhibition in the assay filed under Sus scrofa [1] came to 97.9%; in the assay listed under Sus scrofa [2] it was 51.8%; in the assay filed under Sus scrofa [3], 78.5%; in the assay filed under Sus scrofa [4] it was 89.9%. Further, the inhibition result in the assay listed under Sus scrofa [5] and in the assay filed under Sus scrofa [7] was “inactive” each time. In addition, the values for the IC50 in the assay with HCT-116 and with HeLa were 5 µM and 3.3 µM, respectively.
